Assay results as given in ChEMBL document CHEMBL1777792, “Synthesis and evaluation of indole-based new scaffolds for antimicrobial activities--identification of promising candidates” (Bioorg Med Chem Lett, 2011).

Experiments:
Candida albicans [1] = experiment: Antifungal activity against Candida albicans in yeast extract-peptone-glucose medium at 150 ug/ml after 48 hrs by disc diffusion assay in presence of 100 ug/ml of calcofluor white; type: functional
Method in brief: (§1)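 C. albicans cells at a set number were spread on YEPD agar, either plain or containing the cell-wall disruptant named in the line (SDS, Congo red or calcofluor white). Compound solution, or the reference solvent as control, was spotted onto 0.5 cm discs placed on the lawn. Plates were incubated at 30 °C and the inhibition zone diameter was measured.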

Candida albicans [2] = experiment: Antifungal activity against Candida albicans in yeast extract-peptone-glucose medium at 150 ug/ml after 48 hrs by disc diffusion assay in presence of 0.01% of sodium dodecylsulphate; type: functional; conditions: read-out: DIZ; method in brief: as §1
Candida albicans [3] = experiment: Antifungal activity against Candida albicans in yeast extract-peptone-glucose medium at 150 ug/ml after 48 hrs by disc diffusion assay in presence of 150 ug/ml of congo red; type: functional; conditions: read-out: DIZ; method in brief: as §1
Candida albicans [4] = experiment: Antifungal activity against Candida albicans in yeast extract-peptone-glucose medium at 150 ug/ml after 48 hrs by disc diffusion assay; type: functional; conditions: read-out: DIZ; method in brief: as §1
Escherichia coli [5] = experiment: Antibacterial activity against Escherichia coli harboring ampicillin-resistance gene encoding plasmid at 300 ug/ml after 24 hrs by disc diffusion assay; type: functional; conditions: read-out: DIZ
Method in brief: (§2)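 Disc diffusion used an E. coli strain carrying a plasmid that encodes an ampicillin-resistance gene. Inhibition zone diameters were recorded and compared against the corresponding solvent controls.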

Candida albicans [6] = experiment: Antifungal activity against Candida albicans in synthetic dextrose minimal medium after 48 hrs by ELISA based serial dilution method
Escherichia coli [7] = experiment: Antibacterial activity against Escherichia coli harboring ampicillin-resistance gene encoding plasmid at 375 ug/ml after 24 hrs by disc diffusion assay; type: functional; conditions: read-out: DIZ; method in brief: as §2
Candida albicans [8] = experiment: Antifungal activity against Candida albicans in yeast extract-peptone-glucose medium at 375 ug/ml after 48 hrs by disc diffusion assay in presence of 0.01% of sodium dodecylsulphate; type: functional; conditions: read-out: DIZ; method in brief: as §1
Candida albicans [9] = experiment: Antifungal activity against Candida albicans in yeast extract-peptone-glucose medium at 375 ug/ml after 48 hrs by disc diffusion assay in presence of 100 ug/ml of calcofluor white; type: functional; method in brief: as §1
Candida albicans [10] = experiment: Antifungal activity against Candida albicans in yeast extract-peptone-glucose medium at 375 ug/ml after 48 hrs by disc diffusion assay in presence of rhodamine 6G
Candida albicans [11] = experiment: Antifungal activity against Candida albicans in yeast extract-peptone-glucose medium at 375 ug/ml after 48 hrs by disc diffusion assay; type: functional; conditions: read-out: DIZ; method in brief: as §1
Candida albicans [12] = experiment: Antifungal activity against Candida albicans in yeast extract-peptone-glucose medium at 375 ug/ml after 48 hrs by disc diffusion assay in presence of 150 ug/ml of congo red; type: functional; method in brief: as §1
Candida albicans [13] = experiment: Antifungal activity against Candida albicans in yeast extract-peptone-glucose medium at 250 ug/ml after 48 hrs by disc diffusion assay in presence of 100 ug/ml of calcofluor white; type: functional; method in brief: as §1
Candida albicans [14] = experiment: Antifungal activity against Candida albicans in yeast extract-peptone-glucose medium at 250 ug/ml after 48 hrs by disc diffusion assay in presence of 150 ug/ml of congo red; type: functional; method in brief: as §1
Escherichia coli [15] = experiment: Antibacterial activity against Escherichia coli harboring ampicillin-resistance gene encoding plasmid at 333 ug/ml after 24 hrs by disc diffusion assay; type: functional; conditions: read-out: DIZ; method in brief: as §2
Candida albicans [16] = experiment: Antifungal activity against Candida albicans in yeast extract-peptone-glucose medium at 250 ug/ml after 48 hrs by disc diffusion assay; type: functional; conditions: read-out: DIZ; method in brief: as §1
Candida albicans [17] = experiment: Antifungal activity against Candida albicans in yeast extract-peptone-glucose medium at 250 ug/ml after 48 hrs by disc diffusion assay in presence of rhodamine 6G
Candida albicans [18] = experiment: Antifungal activity against Candida albicans in yeast extract-peptone-glucose medium at 250 ug/ml after 48 hrs by disc diffusion assay in presence of 0.01% of sodium dodecylsulphate; type: functional; conditions: read-out: DIZ; method in brief: as §1
Escherichia coli [19] = experiment: Antibacterial activity against Escherichia coli harboring ampicillin-resistance gene encoding plasmid at 500 ug/ml after 24 hrs by disc diffusion assay; type: functional; conditions: read-out: DIZ; method in brief: as §2
Escherichia coli [20] = experiment: Antibacterial activity against Escherichia coli harboring ampicillin-resistance gene encoding plasmid at 450 ug/ml after 24 hrs by disc diffusion assay; type: functional; conditions: read-out: DIZ; method in brief: as §2
Candida albicans [21] = experiment: Antifungal activity against Candida albicans in yeast extract-peptone-glucose medium at 450 ug/ml after 48 hrs by disc diffusion assay in presence of […]; type: functional
Method in brief: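 This is a C. albicans disc diffusion on YEPD agar containing rhodamine 6G, a substrate of the Cdr1p/Cdr2p ATP-dependent efflux pumps, to test for enhanced R6G toxicity. A set number of cells was spread, and 0.5 cm discs were spotted with compound solution or reference solvent. Plates were incubated at 30 °C and the zone diameter was measured.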

Candida albicans [22] = experiment: Antifungal activity against Candida albicans in yeast extract-peptone-glucose medium at 450 ug/ml after 48 hrs by disc diffusion assay in presence of 100 ug/ml of calcofluor white; type: functional; method in brief: as §1
Candida albicans [23] = experiment: Antifungal activity against Candida albicans in yeast extract-peptone-glucose medium at 450 ug/ml after 48 hrs by disc diffusion assay in presence of 150 ug/ml of congo red; type: functional; method in brief: as §1
Candida albicans [24] = experiment: Antifungal activity against Candida albicans in yeast extract-peptone-glucose medium at 450 ug/ml after 48 hrs by disc diffusion assay in presence of 0.01% of sodium dodecylsulphate; type: functional; conditions: read-out: DIZ; method in brief: as §1
Candida albicans [25] = experiment: Antifungal activity against Candida albicans in yeast extract-peptone-glucose medium at 450 ug/ml after 48 hrs by disc diffusion assay; type: functional; conditions: read-out: DIZ; method in brief: as §1
Candida albicans [26] = experiment: Antifungal activity against Candida albicans in yeast extract-peptone-glucose medium at 300 ug/ml after 48 hrs by disc diffusion assay; type: functional; conditions: read-out: DIZ; method in brief: as §1
Candida albicans [27] = experiment: Antifungal activity against Candida albicans in yeast extract-peptone-glucose medium at 428 ug/ml after 48 hrs by disc diffusion assay in presence of rhodamine 6G
Candida albicans [28] = experiment: Antifungal activity against Candida albicans in yeast extract-peptone-glucose medium at 428 ug/ml after 48 hrs by disc diffusion assay in presence of 150 ug/ml of congo red; type: functional
Method in brief: (§3)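 Disc diffusion on YEPD agar containing a cell-wall-disrupting agent (SDS, Congo red or calcofluor white) and spread with a set number of C. albicans cells. Compound and reference solvent spotted on 0.5 cm discs. Incubated at 30 °C, then inhibition zone diameter measured against solvent.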

Escherichia coli [29] = experiment: Antibacterial activity against Escherichia coli harboring ampicillin-resistance gene encoding plasmid at 428 ug/ml after 24 hrs by disc diffusion assay; type: functional; conditions: read-out: DIZ; method in brief: as §2
Candida albicans [30] = experiment: Antifungal activity against Candida albicans in yeast extract-peptone-glucose medium at 428 ug/ml after 48 hrs by disc diffusion assay; type: functional; conditions: read-out: DIZ
Method in brief: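 Solid-phase assay on YEPD agar spread with a set number of C. albicans cells. Compound solution and reference solvent spotted onto 0.5 cm discs. Plates incubated at 30 °C, and inhibition zone diameter measured against solvent control.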

Candida albicans [31] = experiment: Antifungal activity against Candida albicans in yeast extract-peptone-glucose medium at 428 ug/ml after 48 hrs by disc diffusion assay in presence of 100 ug/ml of calcofluor white; type: functional; method in brief: as §3
Candida albicans [32] = experiment: Antifungal activity against Candida albicans in yeast extract-peptone-glucose medium at 428 ug/ml after 48 hrs by disc diffusion assay in presence of 0.01% of sodium dodecylsulphate; type: functional; conditions: read-out: DIZ; method in brief: as §3

SMILES: O=C(C(=O)N1CCCCC1)c1cn(CCCCn2cc(C(=O)C(=O)N3CCCCC3)c3ccccc32)c2ccccc12
- diameter of the inhibition zone (DIZ) (Candida albicans [1]): 6 mm
- zone of inhibition at 150 µg/mL (Candida albicans [2]): 6.5 mm
- zone of inhibition at 150 µg/mL (Candida albicans [3]): 6 mm
- zone of inhibition at 150 µg/mL (Candida albicans [4]): 6 mm
- zone of inhibition at 300 µg/mL (Escherichia coli [5]): 10.5 mm

SMILES: O=C(C(=O)N1CCOCC1)c1cn(CCCCCn2cc(C(=O)C(=O)N3CCOCC3)c3ccccc32)c2ccccc12
- IC50 (Candida albicans [6]): 340 µM
- zone of inhibition at 375 µg/mL (Escherichia coli [7]): 8.5 mm
- zone of inhibition at 375 µg/mL (Candida albicans [8]): 7 mm
- diameter of the inhibition zone (DIZ) (Candida albicans [9]): 7.5 mm
- diameter of the inhibition zone (DIZ) (Candida albicans [10]): 8 mm
- zone of inhibition at 375 µg/mL (Candida albicans [11]): 7.5 mm
- diameter of the inhibition zone (DIZ) (Candida albicans [12]): 7 mm

SMILES: O=C(C(=O)N1CCOCC1)c1cn(CCCCn2cc(C(=O)C(=O)N3CCOCC3)c3ccccc32)c2ccccc12
- diameter of the inhibition zone (DIZ) (Candida albicans [13]): 7.5 mm
- diameter of the inhibition zone (DIZ) (Candida albicans [14]): 5 mm
- zone of inhibition at 333 µg/mL (Escherichia coli [15]): 10 mm
- zone of inhibition at 250 µg/mL (Candida albicans [16]): 6 mm
- diameter of the inhibition zone (DIZ) (Candida albicans [17]): 7.5 mm
- zone of inhibition at 250 µg/mL (Candida albicans [18]): 7 mm

SMILES: O=C(C(=O)N1CCOCC1)c1cn(CCCn2cc(C(=O)C(=O)N3CCOCC3)c3ccccc32)c2ccccc12
- zone of inhibition at 500 µg/mL (Escherichia coli [19]): 6 mm
- zone of inhibition at 375 µg/mL (Candida albicans [8]): 8.5 mm
- diameter of the inhibition zone (DIZ) (Candida albicans [9]): 6.5 mm
- diameter of the inhibition zone (DIZ) (Candida albicans [10]): 7.5 mm
- zone of inhibition at 375 µg/mL (Candida albicans [11]): 7 mm
- diameter of the inhibition zone (DIZ) (Candida albicans [12]): 8 mm

SMILES: O=C(C(=O)N1CCCCC1)c1cn(CCCCCn2cc(C(=O)C(=O)N3CCCCC3)c3ccccc32)c2ccccc12
- zone of inhibition at 450 µg/mL (Escherichia coli [20]): 8.5 mm
- diameter of the inhibition zone (DIZ) (Candida albicans [21]): 6.5 mm
- diameter of the inhibition zone (DIZ) (Candida albicans [22]): 6.5 mm
- diameter of the inhibition zone (DIZ) (Candida albicans [23]): 7 mm
- zone of inhibition at 450 µg/mL (Candida albicans [24]): 6.5 mm
- zone of inhibition at 450 µg/mL (Candida albicans [25]): 6 mm

SMILES: OC(Cn1cncn1)(Cn1cncn1)c1ccc(F)cc1F [FLUCONAZOLE]
- zone of inhibition at 300 µg/mL (Candida albicans [26]): 15 mm

SMILES: O=C(C(=O)N1CCCC1)c1cn(CCCn2cc(C(=O)C(=O)N3CCCC3)c3ccccc32)c2ccccc12
- diameter of the inhibition zone (DIZ) (Candida albicans [27]): 6.5 mm
- IC50 (Candida albicans [6]): 465 µM
- diameter of the inhibition zone (DIZ) (Candida albicans [28]): 5.5 mm
- zone of inhibition at 428 µg/mL (Escherichia coli [29]): 8 mm
- zone of inhibition at 428 µg/mL (Candida albicans [30]): 7.5 mm
- diameter of the inhibition zone (DIZ) (Candida albicans [31]): 6.5 mm
- zone of inhibition at 428 µg/mL (Candida albicans [32]): 6.5 mm

SMILES: O=C(C(=O)N1CCCC1)c1cn(CCCCn2cc(C(=O)C(=O)N3CCCC3)c3ccccc32)c2ccccc12
- IC50 (Candida albicans [6]): 78 µM
- zone of inhibition at 500 µg/mL (Escherichia coli [19]): 10.5 mm
- zone of inhibition at 375 µg/mL (Candida albicans [8]): 8 mm
- diameter of the inhibition zone (DIZ) (Candida albicans [9]): 7.5 mm
- diameter of the inhibition zone (DIZ) (Candida albicans [10]): 7.5 mm
- zone of inhibition at 375 µg/mL (Candida albicans [11]): 7.5 mm
- diameter of the inhibition zone (DIZ) (Candida albicans [12]): 8 mm
